Assay results: ChEMBL document CHEMBL1129436, “Novel peptidyl alpha-keto amide inhibitors of calpains and other cysteine proteases” (J Med Chem, 1996)

Experiments:
[1] = biological target: T1, Calpain-1 catalytic subunit (Homo sapiens, UniProt P07384); test: Inhibition of the cysteine protease human Calpain 1
T1 sequence (P07384 whole entry): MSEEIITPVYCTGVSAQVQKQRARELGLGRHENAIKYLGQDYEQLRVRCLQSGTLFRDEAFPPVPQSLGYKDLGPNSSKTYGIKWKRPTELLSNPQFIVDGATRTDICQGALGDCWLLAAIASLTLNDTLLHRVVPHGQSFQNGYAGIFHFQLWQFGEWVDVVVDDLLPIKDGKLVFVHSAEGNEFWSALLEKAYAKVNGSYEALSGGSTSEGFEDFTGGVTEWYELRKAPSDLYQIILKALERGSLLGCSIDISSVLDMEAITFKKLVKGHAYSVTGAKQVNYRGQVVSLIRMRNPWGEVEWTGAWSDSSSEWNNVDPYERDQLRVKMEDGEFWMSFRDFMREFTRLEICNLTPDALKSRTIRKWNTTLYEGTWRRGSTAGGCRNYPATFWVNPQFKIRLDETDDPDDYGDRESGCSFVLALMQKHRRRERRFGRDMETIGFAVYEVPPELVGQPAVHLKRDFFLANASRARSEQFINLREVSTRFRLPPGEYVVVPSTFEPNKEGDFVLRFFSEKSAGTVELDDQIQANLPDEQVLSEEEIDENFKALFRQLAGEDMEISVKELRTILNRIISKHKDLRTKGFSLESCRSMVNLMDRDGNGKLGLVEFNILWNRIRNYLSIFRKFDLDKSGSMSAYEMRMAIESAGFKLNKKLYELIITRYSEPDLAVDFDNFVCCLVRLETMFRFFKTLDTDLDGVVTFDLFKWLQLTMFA
How it was run: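 Calpain assay in 25 mM Tris, pH 8.0, with 10 mM CaCl₂ and 5% DMSO. […] hydrolysis was read as initial velocity (t = 30-60 s) after a 30 s delay, at room temperature. Five or more inhibitor concentrations (not above 2 × K_obs) were used at two fixed substrate levels. Ki came from Dixon plots (1/v vs I) averaged over triplicates.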

Cathepsin B [2] = biological target: Cathepsin B (Bos taurus, UniProt P07688); test: Inhibition of bovine cathepsin B
How it was run: (§1)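 Bovine or human cathepsin B, assayed in 20 mM sodium acetate, pH 5.2, with 0.5 mM dithiothreitol and 2% DMSO. The two enzyme sources were used interchangeably. Ki was taken from Dixon plots, with triplicate assays plotted as 1/v versus inhibitor concentration.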

Cathepsin B [3] = biological target: Cathepsin B (Homo sapiens, UniProt P07858); test: Inhibition of human cathepsin B; how it was run: as §1
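Throughout, for IC: measured as membrane permeability of platelets.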

Ki [1] [nM]	Ki (Cathepsin B [2]) [nM]	Ki (Cathepsin B [3]) [nM]	Compound	IC (Rattus norvegicus) [µM]
370	94		CCC(NC(=O)C(CC(C)C)NC(=O)OCc1ccccc1)C(=O)C(=O)NCCCN1CCCc2ccccc21 (stereo unspecified)	
850	1200		CCNC(=O)C(=O)C(CC)NC(=O)C(CC(C)C)NC(=O)c1ccco1 (stereo unspecified)	
480	20000		CC(C)CC(NC(=O)OCc1ccccc1)C(=O)NC(Cc1ccccc1)C(=O)C(=O)NCC(O)c1ccc(OCc2ccccc2)c(OCc2ccccc2)c1 (stereo unspecified)	
380	220		CCC(NC(=O)C(CC(C)C)NC(=O)OCc1ccccc1)C(=O)C(=O)NCC(O)c1cc(OC)c(OC)c(OC)c1 (stereo unspecified)	
1900	220		CCNC(=O)C(=O)C(CC)NC(=O)C(CC(C)C)NC(=O)CCc1ccccc1 (stereo unspecified)	
80	110		CCC(NC(=O)C(CC(C)C)NC(=O)OCc1ccccc1)C(=O)C(=O)NCC(O)c1ccc(OCc2ccccc2)cc1 (stereo unspecified)	
		1200	CCC(NC(=O)C(CC(C)C)NC(=O)OCc1ccccc1)C(=O)C(=O)NCCc1cccn1C (stereo unspecified)	
10000	240		CC(C)CC(NC(=O)C(c1ccccc1)c1ccccc1)C(=O)NC(Cc1ccccc1)C(=O)C(=O)NCC(O)c1ccccc1 (stereo unspecified)	
110		310	CCC(NC(=O)C(CC(C)C)NC(=O)OCc1ccccc1)C(=O)C(=O)NCCc1cccc(OC)c1 (stereo unspecified)	
700	210		CC(C)CC(NC(=O)OCc1ccccc1)C(=O)NC(Cc1ccccc1)C(=O)C(=O)NCC(O)c1c(F)c(F)c(F)c(F)c1F (stereo unspecified)	
760		3800	CC(C)CC(NC(=O)C(c1ccccc1)c1ccccc1)C(=O)NC(Cc1ccccc1)C(=O)C(=O)NCCCN1CCOCC1 (stereo unspecified)	
130		630	CCC(NC(=O)C(CC(C)C)NC(=O)OCc1ccccc1)C(=O)C(=O)NCCc1ccccc1OC (stereo unspecified)	
120	63		CCC(NC(=O)C(CC(C)C)NC(=O)OCc1ccccc1)C(=O)C(=O)NCC(O)c1cccc2ccccc12 (stereo unspecified)	
			CCCNC(=O)C(=O)C(CC)NC(=O)C(CC(C)C)NC(=O)OCc1ccccc1 (stereo unspecified)	70
240	120		CCC(NC(=O)C(CC(C)C)NC(=O)OCc1ccccc1)C(=O)C(=O)NCC(O)c1ccc(OC)cc1 (stereo unspecified)	
650	660		CCC(NC(=O)C(CC(C)C)NC(=O)OCc1ccccc1)C(=O)C(=O)NCCNC(=O)CCCC[C@@H]1SC[C@@H]2NC(=O)N[C@@H]21 (stereo partly specified)	
330	72		CCC(NC(=O)C(CC(C)C)NC(=O)OCc1ccccc1)C(=O)C(=O)NCC(O)c1ccc(N(C)C)cc1 (stereo unspecified)	
270	100		CCC(NC(=O)C(CC(C)C)NC(=O)OCc1ccccc1)C(=O)C(=O)NCC(O)c1cccc(Oc2ccc(Cl)c(Cl)c2)c1 (stereo unspecified)	
1400	350		CCNC(=O)C(=O)C(CC)NC(=O)C(CC(C)C)NC(=O)c1cnccn1 (stereo unspecified)	
250		300	CCC(NC(=O)C(CC(C)C)NC(=O)OCc1ccccc1)C(=O)C(=O)NCc1nccc2ccccc12 (stereo unspecified)	

Ki [1] [nM]	Ki (Cathepsin B [2]) [nM]	Ki (Cathepsin B [3]) [nM]	Compound	IC (Rattus norvegicus) [µM]
110		340	CC(C)CC(NC(=O)OCc1ccccc1)C(=O)NC(Cc1ccccc1)C(=O)C(=O)NCc1ccc2ccccc2n1 (stereo unspecified)	
350	220		CCNC(=O)C(=O)C(CC)NC(=O)C(CC(C)C)NC(=O)c1nccc2ccccc12 (stereo unspecified)	
460	140		CC(C)CC(NC(=O)OCc1ccccc1)C(=O)NC(Cc1ccccc1)C(=O)C(=O)NCC(O)c1cccc(C(F)(F)F)c1 (stereo unspecified)	
600	640		CC(C)CC(NC(=O)OCc1ccccc1)C(=O)NC(Cc1ccccc1)C(=O)C(=O)NCC(O)c1cccc(Oc2ccccc2)c1 (stereo unspecified)	
290		9900	CCC(NC(=O)C(CC(C)C)NC(=O)OCc1ccccc1)C(=O)C(=O)NCCCn1ccnc1 (stereo unspecified)	
280	330		CCC(NC(=O)C(CC(C)C)NC(=O)OCc1ccccc1)C(=O)C(=O)NC (stereo unspecified)	
620	310		CC(C)CC(NC(=O)OCc1ccccc1)C(=O)NC(Cc1ccccc1)C(=O)C(=O)NCC(O)c1ccc(N(C)C)cc1 (stereo unspecified)	
32000	1700		CCC(NC(=O)C(CC(C)C)NC(=O)OCc1ccccc1)C(=O)C(=O)NCc1nc2c(c(=O)n(C)c(=O)n2C)n1C (stereo unspecified)	
1300	880		CCNC(=O)C(=O)C(CC)NC(=O)C(CC(C)C)NC(=O)c1cccnc1 (stereo unspecified)	
	110		CCOC(CNC(=O)C(=O)C(CC)NC(=O)C(CC(C)C)NC(=O)OCc1ccccc1)OCC (stereo unspecified)	
	96		CCNC(=O)C(=O)C(CC)NC(=O)C(CC(C)C)NC(=O)c1ccc2ccccc2n1 (stereo unspecified)	
5000	550		CCNC(=O)C(=O)C(CC)NC(=O)C(CC(C)C)NC(=O)C(c1ccccc1)c1ccccc1 (stereo unspecified)	
900	120		CCC(NC(=O)C(CC(C)C)NC(=O)OCc1ccccc1)C(=O)C(=O)NCC(O)c1cccc(Oc2ccccc2)c1 (stereo unspecified)	
120		440	CCC(NC(=O)C(CC(C)C)NC(=O)OCc1ccccc1)C(=O)C(=O)NCCc1ccc(OC)cc1 (stereo unspecified)	
380	140		CC(C)CC(NC(=O)OCc1ccccc1)C(=O)NC(Cc1ccccc1)C(=O)C(=O)NCCCN1CCCc2ccccc21 (stereo unspecified)	
310		8000	CCC(NC(=O)C(CC(C)C)NC(=O)OCc1ccccc1)C(=O)C(=O)NCCCN1CCc2ccccc2C1 (stereo unspecified)	
130	450		CCC(NC(=O)C(CC(C)C)NC(=O)OCc1ccccc1)C(=O)C(=O)NCc1ccc2ccccc2n1 (stereo unspecified)	
19		750	CCCC(NC(=O)C(CC(C)C)NC(=O)OCc1ccccc1)C(=O)C(=O)NCc1ccccn1 (stereo unspecified)	
7800	3400		CCCC(NC(=O)C(CC(C)C)NC(=O)OCc1ccccc1)C(=O)C(=O)NCC(O)c1ccccc1 (stereo unspecified)	
	380		CC(C)CC(NC(=O)OCc1ccccc1)C(=O)NC(Cc1ccccc1)C(=O)C(=O)NCC(O)c1ccc(OCc2ccccc2)cc1 (stereo unspecified)	

Ki [1] [nM]	Ki (Cathepsin B [2]) [nM]	Ki (Cathepsin B [3]) [nM]	Compound	IC (Rattus norvegicus) [µM]
800		2300	CCC(NC(=O)C(CC(C)C)NC(=O)C(c1ccccc1)c1ccccc1)C(=O)C(=O)NCCCN1CCOCC1 (stereo unspecified)	
590	640		CC(C)CC(NC(=O)OCc1ccccc1)C(=O)NC(Cc1ccccc1)C(=O)C(=O)NCC(O)c1cccc(Oc2ccc(Cl)c(Cl)c2)c1 (stereo unspecified)	
50	150		CCC(NC(=O)C(CC(C)C)NC(=O)OCc1ccccc1)C(=O)C(=O)NCC(O)c1c(F)c(F)c(F)c(F)c1F (stereo unspecified)	
220	230		CC(C)CC(NC(=O)OCc1ccccc1)C(=O)NC(Cc1ccccc1)C(=O)C(=O)NCCNC(=O)CCCC[C@@H]1SC[C@@H]2NC(=O)N[C@@H]21 (stereo partly specified)	
650		800	CC(C)CC(NC(=O)OCc1ccccc1)C(=O)NC(Cc1ccccc1)C(=O)C(=O)NCc1ccccn1 (stereo unspecified)	
230	320		CCC(NC(=O)C(CC(C)C)NC(=O)OCc1ccccc1)C(=O)C(=O)NCC(O)c1ccc(OCc2ccccc2)c(OCc2ccccc2)c1 (stereo unspecified)	
300		350	CCNC(=O)C(=O)C(CC)NC(=O)C(CC(C)C)NC(=O)Cc1cccc2ccccc12 (stereo unspecified)	
350	63		CCC(NC(=O)C(CC(C)C)NC(=O)OCc1ccccc1)C(=O)C(=O)NCC(O)c1ccc2ccccc2c1 (stereo unspecified)	
100	210		CCC(NC(=O)C(CC(C)C)NC(=O)OCc1ccccc1)C(=O)C(=O)NCC(O)c1ccc(Oc2ccccc2)cc1 (stereo unspecified)	
410			CCC(NC(=O)C(CC(C)C)NC(=O)OCc1ccccc1)C(=O)C(=O)NCCc1ccccn1 (stereo unspecified)	70
180	120		CC(C)CC(NC(=O)OCc1ccccc1)C(=O)NC(Cc1ccccc1)C(=O)C(=O)NCC(O)c1cccc(Oc2cccc(C(F)(F)F)c2)c1 (stereo unspecified)	
220		4500	CC(C)CC(NC(=O)OCc1ccccc1)C(=O)NC(Cc1ccccc1)C(=O)C(=O)NCCCN1CCc2ccccc2C1 (stereo unspecified)	
			CCC(NC(=O)C(CC(C)C)NC(=O)C(c1ccccc1)c1ccccc1)C(=O)C(=O)NCc1ccccn1 (stereo unspecified)	88
350	110		CCC(NC(=O)C(CC(C)C)NC(=O)OCc1ccccc1)C(=O)C(=O)NCC(O)c1cccc(C(F)(F)F)c1 (stereo unspecified)	
200	2100		CC(C)CC(NC(=O)OCc1ccccc1)C(=O)NC(Cc1ccccc1)C(=O)C(=O)NCC(O)c1ccc(Oc2ccccc2)cc1 (stereo unspecified)	
	190		CCC(NC(=O)C(CC(C)C)NC(=O)OCc1ccccc1)C(=O)C(=O)NCC(OC)OC (stereo unspecified)	
350	570		CNC(=O)C(=O)C(Cc1ccccc1)NC(=O)C(CC(C)C)NC(=O)OCc1ccccc1 (stereo unspecified)	
70	300		CCC(NC(=O)C(CC(C)C)NC(=O)OCc1ccccc1)C(=O)C(=O)NCC(O)c1cccc(Oc2cccc(C(F)(F)F)c2)c1 (stereo unspecified)	
7900	4300		CCNC(=O)C(=O)C(CC)NC(=O)C(CC(C)C)NC(=O)N1CCOCC1 (stereo unspecified)	
